Data: ChEMBL document CHEMBL1250478 (J Med Chem, 2010)
The source made the active and inactive calls. The calls are words filed in the database; no cut-off is given here.

Assays:
Plasmodium falciparum [1] = assay: Ratio of compound IC50 to chloroquine IC50 for chloroquine-sensitive Plasmodium falciparum D6; format: functional
Plasmodium falciparum [2] = assay: Ratio of compound IC50 to chloroquine IC50 for chloroquine-resistant Plasmodium falciparum 7G8; format: functional
[3] = Therapeutic index, ratio of IC50 for mice (Mus musculus) spleen lymphocytes to IC50 for chloroquine-resistant Plasmodium falciparum Dd2; format: tissue-based; conditions: read-out: Ratio IC50
Plasmodium falciparum [4] = assay: Ratio of compound IC50 to chloroquine IC50 for chloroquine-resistant Plasmodium falciparum Dd2; format: functional
Plasmodium falciparum [5] = assay: Antiplasmodial activity against chloroquine-resistant Plasmodium falciparum Dd2 early trophozoites infected in NMRI mice (Mus musculus) RBC assessed as inhibition of hemozoin formation at 100 nM after 24 hrs by microscopic analysis; format: functional, organism-based
In short: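 D6 and Dd2 cultures synchronized to ring stage with 5% sorbitol, suspended at 1% hematocrit and exposed to drug (from 1 mM stock) for 24 h at 37 °C under 5% O2/5% CO2/90% N2. Giemsa-stained smears examined by microscopy for hemozoin, parasitemia and parasite morphology.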

Plasmodium falciparum [6] = assay: Antiplasmodial activity against synchronized chloroquine-resistant Plasmodium falciparum Dd2 infected in NMRI mice (Mus musculus) RBC assessed as inhibition of hemozoin formation at 1000 nM after 24 hrs by colorimetric analysis; format: functional, organism-based
In short: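 Sorbitol-synchronized D6 and Dd2 cultures at 1% hematocrit were drug-treated for 24 h at 37 °C. Parasites were freed by freeze-thaw and saponin/Triton lysis buffer (37 °C, 30 min). Hemozoin was pelleted at 215,000 g, washed with acetone and PBS, then dissolved in 0.2 N NaOH. Heme was quantified by A400 (ε 91,000 cm-1M-1) per parasitized erythrocyte. Baseline was taken from 0 h culture.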

Plasmodium berghei [7] = assay: Antiplasmodial activity against Plasmodium berghei infected in NMRI mice (Mus musculus) assessed as survival rate at 30 mg/kg, perorally administered as single dose; format: functional; conditions: route oral
In short: (§1)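 P. berghei blood diluted in saline to 10^8 parasitized erythrocytes/mL; 0.2 mL given i.v. to groups of 3 female NMRI mice (controls 5). Compounds dosed at 10 ml/kg either once on day 1 (oral gavage or subcutaneous) or orally at 4, 24, 48, 72 h post-infection. Parasitemia read by FACS on 100,000 RBCs from tail blood on day 3 (single dose) or day 4 (quadruple dose). Activity = % reduction versus control mean. Survival monitored to 30 days.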

Plasmodium falciparum [8] = assay: Antiplasmodial activity against synchronized chloroquine-sensitive Plasmodium falciparum D6 infected in NMRI mice (Mus musculus) RBC assessed as inhibition of hemozoin formation at 1000 nM after 24 hrs by colorimetric analysis; format: functional, organism-based
In short: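 D6 cultures synchronized with sorbitol, held at 1% hematocrit, drug-treated 24 h at 37 °C. Parasites freeze-thawed, then lysed 30 min at 37 °C in saponin/Triton X-100 buffer. Hemozoin pelleted at 215,000 g, washed with acetone and PBS, dissolved 2 h in 0.2 N NaOH. Heme read at A400 (ε 91,000 cm-1M-1) and expressed per parasitized erythrocyte. A 0 h culture gave the baseline.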

Plasmodium berghei [9] = assay: Antiplasmodial activity against Plasmodium berghei infected in NMRI mice (Mus musculus) assessed as survival rate at 30 mg/kg, subcutaneously administered as single dose; format: functional; conditions: route subcutaneous; in short: as §1
Plasmodium falciparum [10] = assay: Antiplasmodial activity against chloroquine-sensitive Plasmodium falciparum D6 early trophozoites infected in NMRI mice (Mus musculus) RBC assessed as inhibition of hemozoin formation at 100 nM after 24 hrs by microscopic analysis; format: functional, organism-based
In short: (§2)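 Ring-stage D6 parasites synchronized with 5% sorbitol, suspended at 1% hematocrit and drug added from 1 mM stock. Incubated 24 h at 37 °C under 5% O2/5% CO2/90% N2 alongside a no-drug control. Giemsa-stained smears were used for parasitemia and for microscopic examination of hemozoin and parasite morphology.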

[11] = Drug level in erythrocytes infected with chloroquine-resistant Plasmodium falciparum Dd2 after 1 hr; conditions: erythrocyte
[12] = Drug level in NMRI mice (Mus musculus) erythrocytes infected with chloroquine-sensitive Plasmodium falciparum D6 after 1 hr; format: ADME, cell-based; conditions: erythrocyte
In short: (§3)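 Sorbitol-synchronized mature trophozoites (about 10% parasitemia) in 5 mL complete medium, drug at about 5 µM initial medium concentration. Medium sampled over time and analyzed by C18 HPLC. NH4Cl (10 mM) added 10 min before sampling to release accumulated drug; uptake is the difference from the 1 h level. DV concentration assumes 6 × 10^7 PRBCs and a 4 fL DV. Accumulation ratio is DV/medium concentration.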

Plasmodium berghei [13] = assay: Antiplasmodial activity against Plasmodium berghei infected in NMRI mice (Mus musculus) assessed as survival rate at 30 mg/kg, perorally administered as 4 consecutive doses measured post last dose; format: functional; conditions: route oral; in short: as §1
Plasmodium berghei [14] = assay: Antiplasmodial activity against Plasmodium berghei infected in NMRI mice (Mus musculus) assessed as parasitaemia level at 30 mg/kg, perorally administered as single dose measured after 3 days relative to control; format: functional; conditions: route oral; in short: as §1
Heme = assay: Binding affinity to heme after 4 hrs by equilibrium binding assay
In short: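 Heme stock in NaOH, diluted to 5 µM in 100 mM phosphate buffer pH 5.7 and equilibrated 4 h. Optical titration by successive addition of compound, with pH held within ±0.05. Apparent dissociation constants from nonlinear least-squares fitting, assuming 2:1 heme:drug stoichiometry.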

[15] = Solubility of the compound; format: physicochemical
Plasmodium berghei [16] = assay: Antiplasmodial activity against Plasmodium berghei infected in NMRI mice (Mus musculus) assessed as parasitaemia level at 30 mg/kg, perorally administered as 4 consecutive doses measured after 3 days post last dose relative to control; format: functional; conditions: route oral; in short: as §1
Plasmodium berghei [17] = assay: Antiplasmodial activity against Plasmodium berghei infected in NMRI mice (Mus musculus) assessed as parasitaemia level at 30 mg/kg, subcutaneously after 3 days relative to control; format: functional; conditions: route subcutaneous; in short: as §1
[18] = Inhibition of beta-hematin formation after 24 hrs; format: functional
In short: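 40 µM heme in 0.67 M sodium acetate pH 4.8 with 0.0005 g/L Tween20, compound at 0–1000 µM. Incubated 24 h at 37 °C in the dark, then read at 415/630 nm. IC50 taken as (Dmax − Dinitial)/2. Duplicate assays, run twice.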

Plasmodium falciparum [19] = assay: Inhibition of hemozoin formation in early trophozoites of chloroquine-sensitive Plasmodium falciparum D6 infected in RBC assessed as enlarged digestive vacuole at 100 nM after 24 hrs by microscopic analysis; format: functional, organism-based; in short: as §2
[20] = Drug level in chloroquine-sensitive Plasmodium falciparum D6 digestive vacuole assessed as ratio of drug level in vacuole to medium at 5 uM after 1 hr; format: ADME; conditions: plasmodium falciparum d6, 1 h; in short: as §3
[21] = Drug level in chloroquine-sensitive Plasmodium falciparum Dd2 digestive vacuole assessed as ratio of drug level in vacuole to medium at 5 uM after 1 hr; format: ADME; conditions: plasmodium falciparum dd2, 1 h, in the assay text read “chloroquine-resistant” for “chloroquine-sensitive”; in short: as §3
[22] = Drug level in chloroquine-sensitive Plasmodium falciparum D6 digestive vacuole after 1 hr; format: ADME; conditions: plasmodium falciparum d6, 1 h; in short: as §3

Row | Compound | Ratio IC50 (Plasmodium falciparum [1]) | Ratio IC50 (Plasmodium falciparum [2]) | selectivity ratio [3] | Ratio IC50 (Plasmodium falciparum [4]) | Kd (Heme) | other results
1 | Clc1ccc2c(NCCCN3CCCN(C(c4ccccc4)c4ccccc4)CC3)ccnc2c1 | 4.8 | 15 | 171 | 4.1 | – | –
2 | CCN(CC)CCCC(C)Nc1ccnc2cc(Cl)ccc12 (stereo not drawn) [CHLOROQUINE] | – | – | – | – | – | inhibition (Plasmodium falciparum [5]): inactive; inhibition (Plasmodium falciparum [6]): Active; Survival (Plasmodium berghei [7]): 9 days; inhibition (Plasmodium falciparum [8]): Active; Survival (Plasmodium berghei [9]): 10 days; inhibition (Plasmodium falciparum [10]): inactive; Drug uptake [11]: 0.5 ×10⁻⁸ mol; Drug uptake [12]: 0.7 ×10⁻⁸ mol; Survival (Plasmodium berghei [13]): 23 days
3 | Fc1ccc(C(c2ccc(F)cc2)N2CCN(CCCNc3ccnc4cc(Cl)ccc34)CC2)cc1 | 2 | 34 | 1710 | 2.4 | – | –
4 | Clc1ccc2c(NCCCN3CCN(C(c4ccccc4)(c4ccccc4)c4ccccc4)CC3)ccnc2c1 | 2 | 10 | 13600 | 4.2 | 5.4 µM | Survival (Plasmodium berghei [7]): 7 days; Activity (Plasmodium berghei [14]): 99.7%; solubility [15]: Insoluble; Survival (Plasmodium berghei [9]): 3 days; Activity (Plasmodium berghei [16]): >99.9%; Activity (Plasmodium berghei [17]): <40%; Survival (Plasmodium berghei [13]): 20 days
5 | Clc1ccc2c(NCCCN3CCN(C(c4ccccc4)c4ccccc4)CC3)ccnc2c1 | 1.9 | 11 | 423 | 2.6 | 3 µM | IC50 [18]: 3.5 µM
6 | Clc1ccc2c(NCCCN3CCN(C4C5CC6CC(C5)CC4C6)CC3)ccnc2c1 (stereo not drawn) | 0.8 | 10 | 69400 | 1.8 | 2.5 µM | IC50 [18]: 14 µM
7 | CN(CCCNc1ccnc2cc(Cl)ccc12)CCCN1c2ccccc2CCc2ccccc21 | 2.9 | 4 | 132 | 5.3 | 8.6 µM | Survival (Plasmodium berghei [7]): 3 days; Activity (Plasmodium berghei [14]): <40%; inhibition (Plasmodium falciparum [19]): Active; Ratio [20]: 32000; Survival (Plasmodium berghei [9]): 7 days; Activity (Plasmodium berghei [16]): 96%; inhibition (Plasmodium falciparum [10]): inactive; Activity (Plasmodium berghei [17]): 92%; Drug uptake [11]: 1.8 ×10⁻⁸ mol; Drug uptake [12]: 1.6 ×10⁻⁸ mol; Survival (Plasmodium berghei [13]): 8 days; IC50 [18]: 9 µM; Ratio [21]: 38000; Drug uptake [22]: 65000 µM
8 | Clc1ccc2c(NCCCN3CCN(CC(c4ccccc4)c4ccccc4)CC3)ccnc2c1 | 0.5 | 3.4 | 6970 | 3.3 | – | –
9 | Clc1ccc2c(NCCN3CCN(C(c4ccccc4)c4ccccc4)CC3)ccnc2c1 | 1 | 4.3 | 528 | 3.6 | 3.3 µM | Survival (Plasmodium berghei [7]): 8 days; Activity (Plasmodium berghei [14]): >99.9%; Survival (Plasmodium berghei [9]): 3 days; Activity (Plasmodium berghei [16]): >99.9%; Activity (Plasmodium berghei [17]): <40%; Survival (Plasmodium berghei [13]): 16 days; IC50 [18]: 2.5 µM
10 | Clc1ccc(C(c2ccccc2)N2CCN(CCCNc3ccnc4cc(Cl)ccc34)CC2)cc1 (stereo not drawn) | 3.2 | 12 | 229 | 3.5 | – | –
11 | Clc1ccc2c(NCCCCN3CCN(C(c4ccccc4)c4ccccc4)CC3)ccnc2c1 | 1.3 | 7.2 | 846 | 1.3 | – | –
12 | Clc1ccc2c(NCCCN3CCCN(C4c5ccccc5-c5ccccc54)CC3)ccnc2c1 | 21 | 56 | 167 | 15 | – | –
13 | Clc1ccc(C(c2ccccc2)N2CCN(CCNc3ccnc4cc(Cl)ccc34)CC2)cc1 (stereo not drawn) | 2.6 | 10 | 700 | 2 | – | –
14 | Clc1ccc2c(NCCN3CCCN(C4c5ccccc5-c5ccccc54)CC3)ccnc2c1 | 9.2 | 41 | 260 | 9.6 | – | –
15 | OCCN1CCN(C(c2ccccc2)c2ccccc2)CC1 | >2500 | >2500 | > 50 | >2500 | – | –
16 | Clc1ccc(C(c2ccccc2)N2CCCN(CCCNc3ccnc4cc(Cl)ccc34)CC2)cc1 (stereo not drawn) | 6.6 | 22 | 158 | 5.7 | – | –
17 | CN(CCCN1c2ccccc2CCc2ccccc21)CCNc1ccnc2cc(Cl)ccc12 | 3.6 | 21 | 269 | 5.2 | 7.3 µM | IC50 [18]: 10 µM
18 | Clc1ccc2c(NCCCN3CCNCC3)ccnc2c1 | 4.3 | – | 3380 | 6.8 | – | –
